Test results as given in ChEMBL document CHEMBL4339192, “De Novo Designed Amphipathic α-Helical Antimicrobial Peptides Incorporating Dab and Dap Residues on the Polar Face To Treat the Gram-Negative Pathogen, Acinetobacter baumannii” (J Med Chem, 2019).
Converted amounts (≈) assume the structure as drawn. Where a SMILES comes first, the peptide text is derived from it. [ ]: non-standard residue; d: D form. Dab = NCC[C@H](N)C(=O)O

Assays:
Acinetobacter baumannii [1] = assay: Antibacterial activity against Acinetobacter baumannii 649 measured after 24 hrs in presence of 25% human serum by microtiter dilution method; assay type: functional; conditions: Acinetobacter baumannii, 649, 24 h
Procedure, shortened: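 Blood strain 649 was tested by MH broth microdilution with and without 25% (v/v) human serum added to the medium. The test used a final inoculum of 5 × 10^5 cfu/mL and incubation at 37 °C. The ratio is the MIC in serum over the MIC in MH alone.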

[2] = Therapeutic index, ratio of HC50 for human RBC to MIC for polymyxin B/colistin-resistant Acinetobacter baumannii M89963; assay type: toxicity; conditions: human red blood cells, read-out: TI
Procedure, shortened: (§1)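 T.I. = HC50/MIC. For HC50, peptide (quantified by amino acid analysis) was two-fold serially diluted over 12 concentrations up to 1000 μg/mL. It was incubated with 1% fresh human erythrocytes in PBS, pH 7.4, for 18 h at 37 °C. After 800g centrifugation, hemoglobin was read at 570 nm against water (100%) and no-peptide (0%) controls. HC50 came from a lysis-versus-concentration plot, average of 3 replicates.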

Acinetobacter baumannii [3] = assay: Antibacterial activity against Acinetobacter baumannii 649 measured after 24 hrs by microtiter dilution method; assay type: functional; conditions: Acinetobacter baumannii, 649, 24 h
Procedure, shortened: (§2)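 Broth microdilution in Mueller-Hinton (MH) medium. […] Plates were incubated 24 h at 37 °C. MIC was the lowest peptide concentration that inhibited growth, based on three sets of replicates.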

[4] = Therapeutic index, ratio of HC50 for human RBC to MIC for polymyxin B/colistin-resistant Acinetobacter baumannii M89955; assay type: toxicity; conditions: human red blood cells, read-out: TI; procedure, shortened: as §1
[5] = Therapeutic index, ratio of HC50 for human RBC to MIC for polymyxin B/colistin-resistant Acinetobacter baumannii M89953; assay type: toxicity; conditions: human red blood cells, read-out: TI; procedure, shortened: as §1
[6] = Therapeutic index, ratio of HC50 for human RBC to MIC for polymyxin B/colistin-resistant Acinetobacter baumannii M89951; assay type: toxicity; conditions: human red blood cells, read-out: TI; procedure, shortened: as §1
[7] = Therapeutic index, ratio of HC50 for human RBC to MIC for polymyxin B/colistin-resistant Acinetobacter baumannii M89952; assay type: toxicity; conditions: human red blood cells, read-out: TI; procedure, shortened: as §1
[8] = Therapeutic index, ratio of HC50 for human RBC to MIC for polymyxin B/colistin-resistant Acinetobacter baumannii M89949; assay type: toxicity; conditions: human red blood cells, read-out: TI; procedure, shortened: as §1
[9] = Hemolytic activity against human RBC measured after 18 hrs by spectrophotometric method; assay type: ADME, cell-based, Erythrocyte; conditions: human red blood cells (erythrocytes)
Procedure, shortened: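 Peptide (amount by amino acid analysis), two-fold serial dilutions at 12 concentrations up to 1000 μg/mL, with 1% human erythrocytes in PBS pH 7.4, 37 °C, 18 h. Unlysed cells removed by centrifugation (800g); hemoglobin read at 570 nm. Water-lysed cells = 100%, no-peptide cells = 0%. HC50 from plot of % lysis vs concentration (μM), average of 3 replicates.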

[10] = Therapeutic index, ratio of HC50 for human RBC to MIC for polymyxin B/colistin-resistant Acinetobacter baumannii M89941; assay type: toxicity; conditions: human red blood cells, read-out: TI; procedure, shortened: as §1
Acinetobacter baumannii [11] = assay: Antibacterial activity against Acinetobacter baumannii isolate 1001611 measured after 24 hrs by microtiter dilution method; assay type: functional; conditions: isolate 1001611, 24 h; procedure, shortened: as §2
Acinetobacter baumannii [12] = assay: Antibacterial activity against Acinetobacter baumannii isolate 1007660 measured after 24 hrs by microtiter dilution method; assay type: functional; conditions: isolate 1007660, 24 h; procedure, shortened: as §2
Acinetobacter baumannii [13] = assay: Antibacterial activity against Acinetobacter baumannii isolate 1021371 measured after 24 hrs by microtiter dilution method; assay type: functional; conditions: isolate 1021371, 24 h; procedure, shortened: as §2
Acinetobacter baumannii [14] = assay: Antibacterial activity against Acinetobacter baumannii isolate 952654 measured after 24 hrs by microtiter dilution method; assay type: functional; conditions: isolate 952654, 24 h; procedure, shortened: as §2
Acinetobacter baumannii [15] = assay: Antibacterial activity against Acinetobacter baumannii isolate 9383370 measured after 24 hrs by microtiter dilution method; assay type: functional; conditions: isolate 9383370, 24 h; procedure, shortened: as §2
Acinetobacter baumannii [16] = assay: Antibacterial activity against Acinetobacter baumannii isolate 961997 measured after 24 hrs by microtiter dilution method; assay type: functional; conditions: isolate 961997, 24 h; procedure, shortened: as §2
Acinetobacter baumannii [17] = assay: Antibacterial activity against Acinetobacter baumannii isolate 1002956 measured after 24 hrs by microtiter dilution method; assay type: functional; conditions: isolate 1002956, 24 h; procedure, shortened: as §2
Acinetobacter baumannii [18] = assay: Antibacterial activity against Acinetobacter baumannii isolate 977751 measured after 24 hrs by microtiter dilution method; assay type: functional; conditions: isolate 977751, 24 h; procedure, shortened: as §2
Acinetobacter baumannii [19] = assay: Antibacterial activity against Acinetobacter baumannii isolate 1035166 measured after 24 hrs by microtiter dilution method; assay type: functional; conditions: isolate 1035166, 24 h; procedure, shortened: as §2
Acinetobacter baumannii [20] = assay: Antibacterial activity against Acinetobacter baumannii isolate 1010282 measured after 24 hrs by microtiter dilution method; assay type: functional; conditions: isolate 1010282, 24 h; procedure, shortened: as §2
Acinetobacter baumannii [21] = assay: Antibacterial activity against Acinetobacter baumannii isolate 1010245 measured after 24 hrs by microtiter dilution method; assay type: functional; conditions: isolate 1010245, 24 h; procedure, shortened: as §2
Acinetobacter baumannii [22] = assay: Antibacterial activity against Acinetobacter baumannii isolate 1017395 measured after 24 hrs by microtiter dilution method; assay type: functional; conditions: isolate 1017395, 24 h; procedure, shortened: as §2
Acinetobacter baumannii [23] = assay: Antibacterial activity against Acinetobacter baumannii isolate 968886 measured after 24 hrs by microtiter dilution method; assay type: functional; conditions: isolate 968886, 24 h; procedure, shortened: as §2
Acinetobacter baumannii [24] = assay: Antibacterial activity against Acinetobacter baumannii isolate 964304 measured after 24 hrs by microtiter dilution method; assay type: functional; conditions: isolate 964304, 24 h; procedure, shortened: as §2
Acinetobacter baumannii [25] = assay: Antibacterial activity against Acinetobacter baumannii isolate 963659 measured after 24 hrs by microtiter dilution method; assay type: functional; conditions: isolate 963659, 24 h; procedure, shortened: as §2
Acinetobacter baumannii [26] = assay: Antibacterial activity against Acinetobacter baumannii isolate 963618 measured after 24 hrs by microtiter dilution method; assay type: functional; conditions: isolate 963618, 24 h; procedure, shortened: as §2
Acinetobacter baumannii [27] = assay: Antibacterial activity against Acinetobacter baumannii isolate 1018887 measured after 24 hrs by microtiter dilution method; assay type: functional; conditions: isolate 1018887, 24 h; procedure, shortened: as §2
Acinetobacter baumannii [28] = assay: Antibacterial activity against Acinetobacter baumannii isolate 1035794 measured after 24 hrs by microtiter dilution method; assay type: functional; conditions: isolate 1035794, 24 h; procedure, shortened: as §2
Acinetobacter baumannii [29] = assay: Antibacterial activity against Acinetobacter baumannii isolate 981650 measured after 24 hrs by microtiter dilution method; assay type: functional; conditions: isolate 981650, 24 h; procedure, shortened: as §2
Acinetobacter baumannii [30] = assay: Antibacterial activity against Acinetobacter baumannii isolate 965463 measured after 24 hrs by microtiter dilution method; assay type: functional; conditions: isolate 965463, 24 h; procedure, shortened: as §2
Acinetobacter baumannii [31] = assay: Antibacterial activity against polymyxin B/colistin-resistant Acinetobacter baumannii M89963 measured after 24 hrs by microtiter dilution method; assay type: functional; conditions: M89963, 24 h; procedure, shortened: as §2
Acinetobacter baumannii [32] = assay: Antibacterial activity against polymyxin B/colistin-resistant Acinetobacter baumannii M89955 measured after 24 hrs by microtiter dilution method; assay type: functional; conditions: M89955, 24 h; procedure, shortened: as §2
Acinetobacter baumannii [33] = assay: Antibacterial activity against polymyxin B/colistin-resistant Acinetobacter baumannii M89953 measured after 24 hrs by microtiter dilution method; assay type: functional; conditions: M89953, 24 h; procedure, shortened: as §2
Acinetobacter baumannii [34] = assay: Antibacterial activity against polymyxin B/colistin-resistant Acinetobacter baumannii M89952 measured after 24 hrs by microtiter dilution method; assay type: functional; conditions: M89952, 24 h; procedure, shortened: as §2
Acinetobacter baumannii [35] = assay: Antibacterial activity against polymyxin B/colistin-resistant Acinetobacter baumannii M89951 measured after 24 hrs by microtiter dilution method; assay type: functional; conditions: M89951, 24 h; procedure, shortened: as §2
Acinetobacter baumannii [36] = assay: Antibacterial activity against polymyxin B/colistin-resistant Acinetobacter baumannii M89949 measured after 24 hrs by microtiter dilution method; assay type: functional; conditions: M89949, 24 h; procedure, shortened: as §2
Acinetobacter baumannii [37] = assay: Antibacterial activity against polymyxin B/colistin-resistant Acinetobacter baumannii M89941 measured after 24 hrs by microtiter dilution method; assay type: functional; conditions: M89941, 24 h; procedure, shortened: as §2

In the case of `CC(=O)N[C@H](CCCCN)C(=O)N[C@H](CC(C)C)C(=O)N[C@@H](CCN)C(=O)N[C@H](CO)C(=O)N[C@H](CC(C)C)C(=O)N[C@H](CC(C)C)C(=O)N[C@@H](CCN)C(=O)N[C@@H](C(=O)N[C@H](CC(C)C)C(=O)N[C@H](CO)C(=O)N[C@@H](CCN)C(=O)N[C@H](C)C(=O)N[C@H](CCCCN)C(=O)N[C@H](C)C(=O)N[C@H](C)C(=O)N[C@H](CCCCN)C(=O)N[C@H](CC(C)C)C(=O)N[C@@H](CCN)C(=O)N[C@@H](C(=O)N[C@H](CC(C)C)C(=O)N[C@H](CC(C)C)C(=O)N[C@@H](CCN)C(=O)N[C@H](C)C(=O)N[C@H](CC(C)C)C(=O)N[C@H](CO)C(=O)N[C@H](CO)C(N)=O)[C@H](C)O)[C@H](C)O` (Ac-[dK][dL][Dab][dS][dL][dL][Dab][dT][dL][dS][Dab][dA][dK][dA][dA][dK][dL][Dab][dT][dL][dL][Dab][dA][dL][dS][dS]-NH2), the MIC (Acinetobacter baumannii [1]) is reported as 0.7 µM, the selectivity ratio [2] is reported as > 1010 and the MIC (Acinetobacter baumannii [3]) is reported as 0.4 µM (≈ 1.07 µg/mL). For the same compound, the selectivity ratio [4] was > 1010, the selectivity ratio [5] was > 1010 and the selectivity ratio [6] was > 1010. The selectivity ratio [7] was > 1010, the selectivity ratio [8] was > 1010 and the HC50 at 18 h [9] was > 708 µM. The selectivity ratio [10] was > 1010, the MIC (Acinetobacter baumannii [11]) was 0.4 µM (≈ 1.07 µg/mL) and the MIC (Acinetobacter baumannii [12]) was 0.4 µM (≈ 1.07 µg/mL). For the same compound, the MIC (Acinetobacter baumannii [13]) was 0.4 µM (≈ 1.07 µg/mL), the MIC (Acinetobacter baumannii [14]) was 0.4 µM (≈ 1.07 µg/mL) and the MIC (Acinetobacter baumannii [15]) was 0.7 µM (≈ 1.88 µg/mL). For the same compound, the MIC (Acinetobacter baumannii [16]) was 1.5 µM (≈ 4.03 µg/mL), the MIC (Acinetobacter baumannii [17]) was 0.4 µM (≈ 1.07 µg/mL) and the MIC (Acinetobacter baumannii [18]) was 0.7 µM (≈ 1.88 µg/mL). For the same compound, the MIC (Acinetobacter baumannii [19]) was 0.7 µM (≈ 1.88 µg/mL), the MIC (Acinetobacter baumannii [20]) was 0.7 µM (≈ 1.88 µg/mL) and the MIC (Acinetobacter baumannii [21]) was 0.4 µM (≈ 1.07 µg/mL). It also gave an MIC (Acinetobacter baumannii [22]) of 0.7 µM (≈ 1.88 µg/mL), an MIC (Acinetobacter baumannii [23]) of 0.7 µM (≈ 1.88 µg/mL) and an MIC (Acinetobacter baumannii [24]) of 0.7 µM (≈ 1.88 µg/mL). The MIC (Acinetobacter baumannii [25]) was 0.7 µM (≈ 1.88 µg/mL), the MIC (Acinetobacter baumannii [26]) was 0.4 µM (≈ 1.07 µg/mL) and the MIC (Acinetobacter baumannii [27]) was 0.7 µM (≈ 1.88 µg/mL). It also gave an MIC (Acinetobacter baumannii [28]) of 0.7 µM (≈ 1.88 µg/mL), an MIC (Acinetobacter baumannii [29]) of 0.4 µM (≈ 1.07 µg/mL) and an MIC (Acinetobacter baumannii [30]) of 0.7 µM (≈ 1.88 µg/mL). For the same compound, the MIC (Acinetobacter baumannii [31]) was 0.7 µM (≈ 1.88 µg/mL), the MIC (Acinetobacter baumannii [32]) was 0.7 µM (≈ 1.88 µg/mL) and the MIC (Acinetobacter baumannii [33]) was 1.4 µM (≈ 3.76 µg/mL). For the same compound, the MIC (Acinetobacter baumannii [34]) was 0.7 µM (≈ 1.88 µg/mL), the MIC (Acinetobacter baumannii [35]) was 0.7 µM (≈ 1.88 µg/mL) and the MIC (Acinetobacter baumannii [36]) was 0.7 µM (≈ 1.88 µg/mL). The MIC (Acinetobacter baumannii [37]) was 0.4 µM (≈ 1.07 µg/mL).
